# Data published in ChEMBL document CHEMBL4715736, “Identification of anticancer agents based on the thieno[2,3-b]pyridine and 1H-pyrazole molecular scaffolds” (2016).
# Experiments:
# Type in all cases: functional
# OVCAR-3 = assay: Growth inhibition of human OVCAR-3 cells assessed as cell growth at 0.01 uM incubated for 48 hrs by sulforhodamine B assay relative to control; settings: read-out: Activity
# HT-29 = assay: Growth inhibition of human HT-29 cells assessed as cell growth at 0.01 uM incubated for 48 hrs by sulforhodamine B assay relative to control; settings: read-out: Activity
# SF-268 = assay: Growth inhibition of human SF-268 cells assessed as cell growth at 0.01 uM incubated for 48 hrs by sulforhodamine B assay relative to control; settings: read-out: Activity
# MOLT-4 [1] = assay: Growth inhibition of human MOLT-4 cells assessed as cell growth at 100 uM incubated for 48 hrs by sulforhodamine B assay relative to control; settings: read-out: Activity
# M14 = assay: Growth inhibition of human M14 cells assessed as cell growth at 0.01 uM incubated for 48 hrs by sulforhodamine B assay relative to control; settings: read-out: Activity
# DU-145 = assay: Growth inhibition of human DU-145 cells assessed as cell growth at 0.01 uM incubated for 48 hrs by sulforhodamine B assay relative to control; settings: read-out: Activity
# In short: (§1)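 NCI Developmental Therapeutics Program NCI60 panel. Compounds that were active in the 10 µM one-dose screen went on to dose–response testing. Growth at each concentration is expressed relative to untreated control (100%). GI50 (concentration giving 50% of maximal inhibition of proliferation) and TGI (concentration giving total growth inhibition) were derived from the curves.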
# U-251 = assay: Growth inhibition of human U-251 cells assessed as cell growth at 100 uM incubated for 48 hrs by sulforhodamine B assay relative to control; settings: read-out: Activity
# IGROV-1 = assay: Growth inhibition of human IGROV-1 cells assessed as cell growth at 1 uM incubated for 48 hrs by sulforhodamine B assay relative to control; settings: read-out: Activity
# MDA-MB-468 = assay: Growth inhibition of human MDA-MB-468 cells assessed as cell growth at 0.01 uM incubated for 48 hrs by sulforhodamine B assay relative to control; settings: read-out: Activity
# Hs-578T [2] = assay: Growth inhibition of human Hs-578T cells assessed as cell growth at 100 uM incubated for 48 hrs by sulforhodamine B assay relative to control; settings: read-out: Activity
# HOP-62 = assay: Growth inhibition of human HOP-62 cells assessed as cell growth at 0.01 uM incubated for 48 hrs by sulforhodamine B assay relative to control; settings: read-out: Activity
# A549 = assay: Growth inhibition of human A549/ATCC cells assessed as cell growth at 0.01 uM incubated for 48 hrs by sulforhodamine B assay relative to control; settings: read-out: Activity; in short: as §1
# TK-10 [3] = assay: Growth inhibition of human TK-10 cells assessed as cell growth at 0.01 uM incubated for 48 hrs by sulforhodamine B assay relative to control; settings: read-out: Activity
# TK-10 [4] = assay: Growth inhibition of human TK-10 cells incubated for 48 hrs by sulforhodamine B assay; settings: for CC50: read-out: LC50 (the source's name)
# In short: (§2)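 NCI DTP 60-line human tumour panel. Dose-response curves were run only for ligands active in the initial 10 µM screen. GI50 (concentration giving 50% of maximal inhibition of proliferation) and TGI (concentration giving total growth inhibition) were derived from these curves.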
# HCT-15 = assay: Growth inhibition of human HCT-15 cells assessed as cell growth at 1 uM incubated for 48 hrs by sulforhodamine B assay relative to control; settings: read-out: Activity
# Hs-578T [5] = assay: Growth inhibition of human Hs-578T cells assessed as cell growth at 0.1 uM incubated for 48 hrs by sulforhodamine B assay relative to control; settings: read-out: Activity
# SR = assay: Growth inhibition of human SR cells assessed as cell growth at 1 uM incubated for 48 hrs by sulforhodamine B assay relative to control; settings: read-out: Activity
# SK-OV-3 = assay: Growth inhibition of human SK-OV-3 cells assessed as cell growth at 1 uM incubated for 48 hrs by sulforhodamine B assay relative to control; settings: read-out: Activity
# SF-295 = assay: Growth inhibition of human SF-295 cells assessed as cell growth at 1 uM incubated for 48 hrs by sulforhodamine B assay relative to control; settings: read-out: Activity
# CCRF-CEM = assay: Growth inhibition of human CCRF-CEM cells assessed as cell growth at 0.1 uM incubated for 48 hrs by sulforhodamine B assay relative to control; settings: read-out: Activity; in short: as §1
# SF-539 = assay: Growth inhibition of human SF-539 cells assessed as cell growth at 1 uM incubated for 48 hrs by sulforhodamine B assay relative to control; settings: read-out: Activity
# SK-MEL-5 = assay: Growth inhibition of human SK-MEL-5 cells incubated for 48 hrs by sulforhodamine B assay; in short: as §2
# NCI-H460 = assay: Growth inhibition of human NCI-H460 cells assessed as cell growth at 0.1 uM incubated for 48 hrs by sulforhodamine B assay relative to control; settings: read-out: Activity
# MDA-MB-231 = assay: Growth inhibition of human MDA-MB-231 cells assessed as cell growth at 1 uM incubated for 48 hrs by sulforhodamine B assay relative to control; settings: read-out: Activity
# RPMI-8226 = assay: Growth inhibition of human RPMI-8226 cells incubated for 48 hrs by sulforhodamine B assay; in short: as §2
# NCI-H23 = assay: Growth inhibition of human NCI-H23 cells incubated for 48 hrs by sulforhodamine B assay
# In short: (§3)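 NCI60 panel at the NCI Developmental Therapeutics Program. Only compounds active in the 10 µM screen went to dose-response testing. GI50, the concentration giving 50% of maximal inhibition of proliferation, and TGI, the concentration giving total growth inhibition, were derived from the dose-response curves.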
# NCI-H522 = assay: Growth inhibition of human NCI-H522 cells incubated for 48 hrs by sulforhodamine B assay; in short: as §3
# OVCAR-4 = assay: Growth inhibition of human OVCAR-4 cells assessed as cell growth at 0.01 uM incubated for 48 hrs by sulforhodamine B assay relative to control; settings: read-out: Activity
# UO-31 = assay: Growth inhibition of human UO-31 cells assessed as cell growth at 0.01 uM incubated for 48 hrs by sulforhodamine B assay relative to control; settings: read-out: Activity
# PC-3 = assay: Growth inhibition of human PC-3 cells incubated for 48 hrs by sulforhodamine B assay; settings: for CC50: read-out: LC50 (the source's name); in short: as §2
# MOLT-4 [6] = assay: Growth inhibition of human MOLT-4 cells assessed as cell growth at 1 uM incubated for 48 hrs by sulforhodamine B assay relative to control; settings: read-out: Activity
# ACHN = assay: Growth inhibition of human ACHN cells assessed as cell growth at 0.1 uM incubated for 48 hrs by sulforhodamine B assay relative to control; settings: read-out: Activity
# 786-0 = assay: Growth inhibition of human 786-0 cells assessed as cell growth at 100 uM incubated for 48 hrs by sulforhodamine B assay relative to control; settings: read-out: Activity
# SK-MEL-2 = assay: Growth inhibition of human SK-MEL-2 cells incubated for 48 hrs by sulforhodamine B assay; in short: as §2
# NCI/ADR-RES = assay: Growth inhibition of human NCI/ADR-RES cells assessed as cell growth at 1 uM incubated for 48 hrs by sulforhodamine B assay relative to control; settings: read-out: Activity
smiles,measurement,setting,value
Nc1c(C(=O)Nc2ccccc2)sc2nc3c(cc12)CN(Cc1ccccc1)CC3,growth at 0.01 µM,OVCAR-3,98%
same,growth at 0.01 µM,HT-29,104%
same,growth at 0.01 µM,SF-268,91%
same,growth at 100 µM,MOLT-4 [1],18%
same,growth at 0.01 µM,M14,98%
same,growth at 0.01 µM,DU-145,106%
same,growth at 100 µM,U-251,12%
same,growth at 1 µM,IGROV-1,101%
same,growth at 0.01 µM,MDA-MB-468,96%
same,growth at 100 µM,Hs-578T [2],-6%
same,growth at 0.01 µM,HOP-62,89%
same,growth at 0.01 µM,A549,98%
same,growth at 0.01 µM,TK-10 [3],93%
same,GI50,TK-10 [4],4.09 µM
same,TGI,TK-10 [4],54.7 µM
same,CC50,TK-10 [4],> 100 µM
same,growth at 1 µM,HCT-15,94%
same,growth at 0.1 µM,Hs-578T [5],92%
same,growth at 1 µM,SR,82%
same,growth at 1 µM,SK-OV-3,96%
same,growth at 1 µM,SF-295,90%
same,growth at 0.1 µM,CCRF-CEM,96%
same,growth at 1 µM,SF-539,83%
same,GI50,SK-MEL-5,9.58 µM
same,LC50,SK-MEL-5,> 100 µM
same,TGI,SK-MEL-5,> 100 µM
same,growth at 0.1 µM,NCI-H460,102%
same,growth at 1 µM,MDA-MB-231,92%
same,GI50,RPMI-8226,55.8 µM
same,LC50,RPMI-8226,> 100 µM
same,TGI,RPMI-8226,> 100 µM
same,GI50,NCI-H23,21.7 µM
same,LC50 (50% lethal concentration),NCI-H23,> 100 µM
same,TGI,NCI-H23,> 100 µM
same,GI50,NCI-H522,32.5 µM
same,LC50,NCI-H522,> 100 µM
same,TGI,NCI-H522,> 100 µM
same,growth at 0.01 µM,OVCAR-4,101%
same,growth at 0.01 µM,UO-31,80%
same,GI50,PC-3,27.1 µM
same,TGI,PC-3,> 100 µM
same,CC50,PC-3,> 100 µM
same,growth at 1 µM,MOLT-4 [6],97%
same,growth at 0.1 µM,ACHN,91%
same,growth at 100 µM,786-0,22%
same,GI50,SK-MEL-2,20.3 µM
same,LC50,SK-MEL-2,> 100 µM
same,TGI,SK-MEL-2,> 100 µM
same,growth at 1 µM,NCI/ADR-RES,98%
Cc1ccc(NC(=O)c2sc3nc4c(cc3c2N)C(=O)CCC4)cc1C,growth at 0.01 µM,OVCAR-3,102%
same,growth at 0.01 µM,HT-29,106%
same,growth at 0.01 µM,SF-268,95%
same,growth at 100 µM,MOLT-4 [1],-6%
same,growth at 0.01 µM,M14,96%
same,growth at 0.01 µM,DU-145,104%
same,growth at 100 µM,U-251,-9%
same,growth at 1 µM,IGROV-1,51%
same,growth at 0.01 µM,MDA-MB-468,95%
same,growth at 100 µM,Hs-578T [2],17%
same,growth at 0.01 µM,HOP-62,89%
same,growth at 0.01 µM,A549,100%
same,growth at 0.01 µM,TK-10 [3],96%
same,TGI,TK-10 [4],> 100 µM
same,CC50,TK-10 [4],> 100 µM
same,growth at 1 µM,HCT-15,32%
same,growth at 0.1 µM,Hs-578T [5],88%
same,growth at 1 µM,SR,25%
same,growth at 1 µM,SK-OV-3,29%
same,growth at 1 µM,SF-295,17%
same,growth at 0.1 µM,CCRF-CEM,97%
same,growth at 1 µM,SF-539,21%
same,GI50,SK-MEL-5,0.376 µM
same,LC50,SK-MEL-5,≥ 100 µM
same,TGI,SK-MEL-5,16.4 µM
same,growth at 0.1 µM,NCI-H460,102%
same,growth at 1 µM,MDA-MB-231,56%
same,GI50,RPMI-8226,1.43 µM
same,LC50,RPMI-8226,> 100 µM
same,GI50,NCI-H522,0.256 µM
same,LC50,NCI-H522,> 100 µM
same,TGI,NCI-H522,20 µM
same,growth at 0.01 µM,OVCAR-4,94%
same,growth at 0.01 µM,UO-31,81%
same,growth at 1 µM,MOLT-4 [6],82%
same,growth at 0.1 µM,ACHN,95%
same,growth at 100 µM,786-0,20%
same,GI50,SK-MEL-2,0.463 µM
same,LC50,SK-MEL-2,> 100 µM
same,TGI,SK-MEL-2,> 100 µM
same,growth at 1 µM,NCI/ADR-RES,39%
COc1cccc(NC(=O)c2sc3nc4c(cc3c2N)CN(Cc2ccccc2)CC4)c1,growth at 0.01 µM,OVCAR-3,107%
same,growth at 0.01 µM,HT-29,104%
same,growth at 0.01 µM,SF-268,99%
same,growth at 100 µM,MOLT-4 [1],13%
same,growth at 0.01 µM,M14,96%
same,growth at 0.01 µM,DU-145,105%
same,growth at 100 µM,U-251,-54%
same,growth at 1 µM,IGROV-1,90%
same,growth at 0.01 µM,MDA-MB-468,92%
same,growth at 100 µM,Hs-578T [2],-9%
same,growth at 0.01 µM,HOP-62,80%
same,growth at 0.01 µM,A549,96%
same,growth at 0.01 µM,TK-10 [3],104%
same,GI50,TK-10 [4],4.82 µM
same,TGI,TK-10 [4],21.6 µM
same,CC50,TK-10 [4],86.8 µM
same,growth at 1 µM,HCT-15,49%
same,growth at 0.1 µM,Hs-578T [5],92%
same,growth at 1 µM,SR,25%
same,growth at 1 µM,SK-OV-3,81%
same,growth at 1 µM,SF-295,77%
same,growth at 0.1 µM,CCRF-CEM,98%
same,growth at 1 µM,SF-539,79%
same,GI50,SK-MEL-5,2.15 µM
same,LC50,SK-MEL-5,> 100 µM
same,TGI,SK-MEL-5,31.9 µM
same,growth at 0.1 µM,NCI-H460,101%
same,growth at 1 µM,MDA-MB-231,78%
same,GI50,RPMI-8226,38.9 µM
same,LC50,RPMI-8226,> 100 µM
same,TGI,RPMI-8226,> 100 µM
same,GI50,NCI-H23,7.18 µM
same,LC50 (50% lethal concentration),NCI-H23,> 100 µM
same,TGI,NCI-H23,49.2 µM
same,GI50,NCI-H522,15.1 µM
same,LC50,NCI-H522,> 100 µM
same,TGI,NCI-H522,> 100 µM
same,growth at 0.01 µM,OVCAR-4,86%
same,growth at 0.01 µM,UO-31,92%
same,GI50,PC-3,11.6 µM
same,TGI,PC-3,91.1 µM
same,CC50,PC-3,> 100 µM
same,growth at 1 µM,MOLT-4 [6],78%
same,growth at 0.1 µM,ACHN,101%
same,growth at 100 µM,786-0,-47%
same,GI50,SK-MEL-2,10.3 µM
same,LC50,SK-MEL-2,> 100 µM
same,TGI,SK-MEL-2,44.5 µM
same,growth at 1 µM,NCI/ADR-RES,63%
